According to article PMC11886927 (Nature, 2025):
“Also recorded” adds a separate entry of the source.

Assays:
BA production = assay: Endogenously produced BA levels in faeces, liver and serum of supplemented mice; type: in vivo, mouse; settings: daily for 14 days
Method in brief: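 Mice (WT, Nr1h4−/−, SPF, ABX) were dosed by daily oral gavage with deuterated or unlabelled conjugate (DMSO stock diluted in corn oil), 50 mg kg−1 day−1, 100 µl, for 14 days. Controls got DMSO plus corn oil. Faeces, liver and serum BAs were measured by HPLC-HRMS. Serum was extracted with 4 volumes methanol, sonicated 1 min, stirred 10 min, and spun 5,000g for 5 min. Groups were compared by Welch-corrected two-sided t-test.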

FXR = settings: cited from earlier work
[1] = biological target: T1, full-length human FXR protein (Homo sapiens, UniProt Q96RI1); assay: DiscoverX cell-based protein–protein interaction assay on FXR, antagonist mode; settings: for FXR antagonistic activity against GW4604-mediated activation (in words): tested range of concentrations
T1 sequence (Q96RI1 1-486): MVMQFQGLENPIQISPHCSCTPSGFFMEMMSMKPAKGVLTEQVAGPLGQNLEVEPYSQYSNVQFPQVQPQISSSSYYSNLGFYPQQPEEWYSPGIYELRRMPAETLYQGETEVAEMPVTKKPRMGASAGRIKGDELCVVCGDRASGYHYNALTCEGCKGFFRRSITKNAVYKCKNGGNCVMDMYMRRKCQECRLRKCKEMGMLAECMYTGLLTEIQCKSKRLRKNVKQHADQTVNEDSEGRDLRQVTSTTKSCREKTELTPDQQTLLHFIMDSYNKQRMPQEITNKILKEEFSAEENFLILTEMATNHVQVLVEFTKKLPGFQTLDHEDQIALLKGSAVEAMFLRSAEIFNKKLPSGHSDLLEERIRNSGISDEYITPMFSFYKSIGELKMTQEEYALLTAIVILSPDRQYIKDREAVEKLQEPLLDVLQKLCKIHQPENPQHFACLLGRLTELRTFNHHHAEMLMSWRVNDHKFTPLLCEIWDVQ

[2] = biological target: T2, recombinant human VNN1 (ΔN490aa truncated) (Homo sapiens, UniProt O95497); assay: VNN1 in vitro assay with pantetheine derivatives; type: biochemical; settings: 0.01 μM VNN1, 37 °C, 15 min, pantothenic acid formation, n = 3, mean ± s.d.
T2 sequence (O95497 22-490 limits assumed): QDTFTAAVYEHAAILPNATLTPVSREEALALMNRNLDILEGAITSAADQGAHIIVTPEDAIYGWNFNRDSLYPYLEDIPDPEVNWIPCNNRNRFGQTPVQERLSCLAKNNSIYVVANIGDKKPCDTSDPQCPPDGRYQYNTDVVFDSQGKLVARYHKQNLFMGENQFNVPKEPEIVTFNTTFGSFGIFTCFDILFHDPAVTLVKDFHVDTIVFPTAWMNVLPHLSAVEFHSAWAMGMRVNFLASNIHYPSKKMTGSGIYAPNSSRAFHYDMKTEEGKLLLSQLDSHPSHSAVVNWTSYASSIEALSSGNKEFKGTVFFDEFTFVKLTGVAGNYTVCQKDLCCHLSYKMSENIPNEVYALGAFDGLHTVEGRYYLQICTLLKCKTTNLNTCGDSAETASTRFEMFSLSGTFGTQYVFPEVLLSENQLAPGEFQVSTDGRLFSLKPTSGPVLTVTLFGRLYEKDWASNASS
Method in brief: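 Recombinant human ΔN490aa VNN1 (C-terminal His tag, in PBS pH 7.0) was mixed 1:1 with substrate (pantetheine or cholic acid–pantetheine derivative) in PBS pH 7.0. Final enzyme was 0.01 µM and final substrate 20–640 µM. Reactions ran 15 min at 37 °C and were quenched with methanol. Pantothenic acid was quantified by HPLC-HRMS (ESI+, m/z 220.1180) against a calcium pantothenate standard curve. Initial velocities were fitted to saturation kinetics; three independent assays used the same enzyme batch.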

[3] = biological target: T1, full-length human FXR protein; assay: DiscoverX cell-based protein–protein interaction assay on FXR, agonist mode; settings: any of the tested concentrations
Method in brief: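 CHO-K1 cells (mycoplasma-negative, not authenticated) expressing full-length human FXR with an SRC-derived co-activator peptide fusion. Cells were grown in charcoal-dextran-filtered serum, then given 5X sample for 3–16 h at 37 °C or room temperature. Signal came from PathHunter chemiluminescent detection (1 h, room temperature). Activity (%) was set against vehicle RLU and GW4064 maximum, with duplicates at each concentration.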

Structure (SMILES): C[C@H](CCC(=O)O)[C@H]1CC[C@H]2[C@@H]3[C@H](O)C[C@@H]4C[C@H](O)CC[C@]4(C)[C@H]3CC[C@]12C [CDCA, chenodeoxycholic acid]
- BA levels in the liver and serum of WT and Nr1h4^−/− mice (BA production): not significantly affected

Structure (SMILES): C[C@H](CCC(=O)NCCS(=O)(=O)O)[C@H]1CC[C@H]2[C@@H]3[C@@H](O)[C@@H](O)[C@@H]4C[C@H](O)CC[C@]4(C)[C@H]3CC[C@]12C [TβMCA, Tauro-β-muricholic acid]
- FXR antagonism as previously reported (FXR): weak, mouse-specific FXR antagonist
- FXR antagonistic activity against GW4604-mediated activation (in words) [1]: did not show FXR antagonistic effects; also recorded: inactive

Structure (SMILES): CC(C)(CO)[C@@H](O)C(=O)NCCC(=O)NCCS [pantetheine]
- Vmax, hydrolysis by VNN1 [2]: 2.13 ± 0.37 min⁻¹

Structure (SMILES): CSCCNC(=O)CC[C@@H](C)[C@H]1CC[C@H]2[C@@H]3[C@@H](O)[C@@H](O)[C@@H]4C[C@H](O)CC[C@]4(C)[C@H]3CC[C@]12C [βMCA–MCY]
- IC50 ([1]; read-out: IC50, antagonistic activity against GW4604-mediated activation of FXR, agonist challenge GW4064 0.37 μM (EC80), CHO-K1 cells, duplicate): 104 µM
- FXR antagonistic activity against GW4604-mediated activation (in words) [1]: strong FXR antagonistic effects
- FXR agonist activity (in words) [3]: no FXR agonistic effects
